The values below come from PMC7704577 (Bioorganic & medicinal chemistry letters, 2020).

Bridge positions count the residues as written; N and C are the ends. Square brackets hold non-standard residues; d marks the D form. Peptide text beside a SMILES is read from it. * marks the point of attachment. NODAGA = O=C(O)CN1CCN(CC(=O)O)CCN(C(CCC(=O)*)C(=O)O)CC1; Nle = CCCC[C@H](N)C(=O)O

Test [1] addresses MC1 receptor (B16/F10 melanoma cells) (Mus musculus, UniProt Q01727). As to the kind of experiment: In vitro competitive receptor binding assay on B16/F10 melanoma cells. The method, boiled down: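 Competitive displacement on intact B16/F10 cells (0.5×10^5/well, n = 3; assay run in triplicate): 2 h at 25 °C with ~30,000 cpm 125I-(Tyr2)-NDP-MSH plus 10−12 to 10−5 M test peptide in MEM binding medium (25 mM HEPES pH 7.4, 0.2% BSA, 0.3 mM 1,10-phenanthroline). Cells rinsed twice in ice-cold 0.2% BSA/PBS, lysed in 1 N NaOH 5 min, gamma-counted; IC50 by curve fit.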

Test [2] deals with MC1R. Particulars: no reference given; cited from earlier work.

The IC50 is the concentration at which inhibition is half-maximal.

MC1 receptor (B16/F10 melanoma cells), sequence (Q01727 whole entry): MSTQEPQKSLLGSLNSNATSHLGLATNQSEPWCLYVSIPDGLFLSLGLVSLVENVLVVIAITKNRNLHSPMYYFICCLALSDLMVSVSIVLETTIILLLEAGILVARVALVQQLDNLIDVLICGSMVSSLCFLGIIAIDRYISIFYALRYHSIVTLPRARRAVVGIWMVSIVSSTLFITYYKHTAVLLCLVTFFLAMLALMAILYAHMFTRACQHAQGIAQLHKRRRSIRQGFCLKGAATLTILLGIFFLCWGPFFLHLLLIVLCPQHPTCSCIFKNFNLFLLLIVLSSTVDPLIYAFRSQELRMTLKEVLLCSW

In test [1], `CCCC[C@H](NC(=O)CNC(=O)CNC(=O)CCC(C(=O)O)N1CCN(CC(=O)O)CCN(CC(=O)O)CC1)C(=O)N[C@H]1CC(=O)NCCCC[C@@H](C(N)=O)NC(=O)[C@H](Cc2c[nH]c3ccccc23)NC(=O)[C@H](CCCNC(=N)N)NC(=O)[C@@H](Cc2ccccc2)NC(=O)[C@H](Cc2c[nH]cn2)NC1=O` (stereo partly drawn) [NODAGA-GGNle-CycMSHhex, 1,4,7-triazacyclononane,1-gluteric acid-4,7-acetic acid-GlyGlyNle-c[Asp-His-DPhe-Arg-Trp-Lys]-CONH2] ({NODAGA}-GG[Nle]DH[dF]RWK-NH2; lactam 4-9) displayed a half-inhibitory concentration (IC50) of 0.87 ± 0.12 nM.

With [Nle^4, D-Phe^7]-α-MSH [NDP-MSH], the “MC1R binding affinity” value in test [2] is recorded as “sub-nanomolar MC1R binding affinity”.
